ChEMBL document CHEMBL1629704, “Inhibition of dengue virus by an ester prodrug of an adenosine analog” (Antimicrob Agents Chemother, 2010)
pEC50: −log10 of the molar value.

How the values were obtained:
dengue virus type 2 [1] = assay: Antiviral activity against Dengue virus 2 NGC infected in human A549 cells by CFI assay; format: functional, organism-based
Outline: (§1)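 CFI assay: A549 cells seeded 2 × 10^4/well, infected next day (MOI 0.3 for DENV-2) with compound-virus mixture for 1 h, then refed with compound-containing medium. On day 2 cells were methanol-fixed at 4°C and intracellular E protein detected by ELISA (4G2 primary, HRP anti-mouse secondary). EC50 is the average of two independent experiments.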

dengue virus type 1 = assay: Antiviral activity against Dengue virus 1 MY10245 infected in human A549 cells by CFI assay; format: functional, organism-based; outline: as §1
dengue virus type 2 [2] = assay: Antiviral activity against Dengue virus 2 MY10340 infected in human A549 cells by CFI assay; format: functional, organism-based; outline: as §1
dengue virus type 3 = assay: Antiviral activity against Dengue virus 3 MY22366 infected in human A549 cells by CFI assay; format: functional, organism-based; outline: as §1
dengue virus type 4 = assay: Antiviral activity against Dengue virus 4 MY22713 infected in human A549 cells by CFI assay; format: functional, organism-based; outline: as §1
dengue virus type 2 [3] = assay: Antiviral activity against Dengue virus 2 NGC infected in human PBMC cells by plaque assay; format: functional, organism-based
dengue virus type 2 [4] = assay: Antiviral activity against Dengue virus 2 TSV01 infected in AG129 mouse assessed as reduced viremia by 25 mg/kg, po BID for 3 days measured on day 4 by plaque assay; format: functional
Outline: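 AG129 mice (lacking IFN-α/β and IFN-γ receptors) were inoculated i.p. with 2 × 10^6 PFU DENV-2 in 0.4 ml. Immediately afterwards, 0.2 ml compound in ethanol-PEG-D5W (10:30:60) was given by oral gavage twice daily for 3 days. Day-4 blood viremia was measured by plaque assay; 6 or 8 mice per group.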

pEC50 (dengue virus type 2 [1]): 5.79
pEC50 (dengue virus type 1): 5.58
pEC50 (dengue virus type 2 [2]): 5.95
pEC50 (dengue virus type 3): 6.34
pEC50 (dengue virus type 4): 6.15
pEC50 (dengue virus type 2 [3]): 6.24
SMILES: C#C[C@@]1(O)[C@H](O)[C@@H](CO)O[C@H]1n1ccc2c(N)ncnc21
fold change (FC) (dengue virus type 2 [4]): 10
